According to ChEMBL document CHEMBL1817648, “Synthesis and in vitro antibacterial activity of a series of novel gatifloxacin derivatives” (Eur J Med Chem, 2011):
Values after ≈ are worked out from the molar mass of the structure shown.

How the values were obtained:
Klebsiella pneumoniae [1] = assay: Antibacterial activity against Klebsiella pneumoniae 09-23 after 18 to 24 hrs by NCCLS M100-S11 two fold serial dilution method; type: functional
Escherichia coli [2] = assay: Antibacterial activity against Escherichia coli 08-22 after 18 to 24 hrs by NCCLS M100-S11 two fold serial dilution method; type: functional
Pseudomonas aeruginosa [3] = assay: Antibacterial activity against Pseudomonas aeruginosa 09-32 after 18 to 24 hrs by NCCLS M100-S11 two fold serial dilution method; type: functional
[4] = tested on: Staphylococcus epidermidis; assay: Antibacterial activity against methicillin-sensitive Staphylococcus epidermidis 09-3 after 18 to 24 hrs by NCCLS M100-S11 two fold serial dilution method; type: functional
Outline: (§1)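 Two-fold serial dilution in agar medium. MIC read as the lowest concentration giving complete inhibition of bacterial growth after incubation at 35 °C for 18–24 h.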

[5] = tested on: Staphylococcus epidermidis; assay: Antibacterial activity against methicillin-sensitive Staphylococcus epidermidis 09-6 after 18 to 24 hrs by NCCLS M100-S11 two fold serial dilution method; type: functional; outline: as §1
[6] = tested on: Staphylococcus epidermidis; assay: Antibacterial activity against methicillin-resistant Staphylococcus epidermidis 09-4 after 18 to 24 hrs by NCCLS M100-S11 two fold serial dilution method; type: functional; outline: as §1
Klebsiella pneumoniae [7] = assay: Antibacterial activity against Klebsiella pneumoniae 09-22 after 18 to 24 hrs by NCCLS M100-S11 two fold serial dilution method; type: functional
Enterococcus faecium [8] = assay: Antibacterial activity against Enterococcus faecium 08-2 after 18 to 24 hrs by NCCLS M100-S11 two fold serial dilution method; type: functional
Pseudomonas aeruginosa [9] = assay: Antibacterial activity against Pseudomonas aeruginosa ATCC 27853 after 18 to 24 hrs by NCCLS M100-S11 two fold serial dilution method; type: functional
Enterococcus faecalis [10] = assay: Antibacterial activity against Enterococcus faecalis 08-10 after 18 to 24 hrs by NCCLS M100-S11 two fold serial dilution method; type: functional
Escherichia coli [11] = assay: Antibacterial activity against Escherichia coli ATCC 25922 after 18 to 24 hrs by NCCLS M100-S11 two fold serial dilution method; type: functional; conditions: ATCC25922
Staphylococcus aureus [12] = assay: Antibacterial activity against methicillin-sensitive Staphylococcus aureus 08-1 after 18 to 24 hrs by NCCLS M100-S11 two fold serial dilution method; type: functional
Staphylococcus aureus [13] = assay: Antibacterial activity against methicillin-resistant Staphylococcus aureus 08-1 after 18 to 24 hrs by NCCLS M100-S11 two fold serial dilution method; type: functional; outline: as §1
Enterococcus faecalis [14] = assay: Antibacterial activity against Enterococcus faecalis 08-12 after 18 to 24 hrs by NCCLS M100-S11 two fold serial dilution method; type: functional
Streptococcus pneumoniae [15] = assay: Antibacterial activity against Streptococcus pneumoniae 08-2 after 18 to 24 hrs by NCCLS M100-S11 two fold serial dilution method; type: functional
Escherichia coli [16] = assay: Antibacterial activity against Escherichia coli 08-21 after 18 to 24 hrs by NCCLS M100-S11 two fold serial dilution method; type: functional
Staphylococcus aureus [17] = assay: Antibacterial activity against Staphylococcus aureus ATCC 25923 after 18 to 24 hrs by NCCLS M100-S11 two fold serial dilution method; type: functional; conditions: ATCC25923
Pseudomonas aeruginosa [18] = assay: Antibacterial activity against Pseudomonas aeruginosa 09-33 after 18 to 24 hrs by NCCLS M100-S11 two fold serial dilution method; type: functional
Enterococcus faecium [19] = assay: Antibacterial activity against Enterococcus faecium 08-7 after 18 to 24 hrs by NCCLS M100-S11 two fold serial dilution method; type: functional
Streptococcus pneumoniae [20] = assay: Antibacterial activity against Streptococcus pneumoniae 08-4 after 18 to 24 hrs by NCCLS M100-S11 two fold serial dilution method; type: functional
Pseudomonas aeruginosa [21] = assay: Antibacterial activity against Pseudomonas aeruginosa 09-34 after 18 to 24 hrs by NCCLS M100-S11 two fold serial dilution method; type: functional
[22] = Cytotoxicity against african green monkey Vero cells after 72 hrs by MTT assay; type: cell-based; conditions: chlorocebus sabaeus
Outline: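 Vero cells were kept in Minimum Essential Medium with Earle's salts plus 10% fetal bovine serum at 37 °C under 5% CO₂. Cells were seeded at 1 × 10⁴ per well and allowed to recover 24 h. Medium was then replaced with assay medium containing compound or no drug, and cells were exposed for 72 h. CC₅₀ is the 50% cellular cytotoxic concentration.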

Structure (SMILES)	MIC (Klebsiella pneumoniae [1]) [µg/mL]	MIC (Escherichia coli [2]) [µg/mL]	MIC (Pseudomonas aeruginosa [3]) [µg/mL]	MIC [4] [µg/mL]	MIC [5] [µg/mL]	MIC [6] [µg/mL]	MIC (Klebsiella pneumoniae [7]) [µg/mL]	MIC (Enterococcus faecium [8]) [µg/mL]	MIC (Pseudomonas aeruginosa [9]) [µg/mL]	MIC (Enterococcus faecalis [10]) [µg/mL]	MIC (Escherichia coli [11]) [µg/mL]	MIC (Staphylococcus aureus [12]) [µg/mL]	MIC (Staphylococcus aureus [13]) [µg/mL]	MIC (Enterococcus faecalis [14]) [µg/mL]	MIC (Streptococcus pneumoniae [15]) [µg/mL]	MIC (Escherichia coli [16]) [µg/mL]	MIC (Staphylococcus aureus [17]) [µg/mL]	MIC (Pseudomonas aeruginosa [18]) [µg/mL]	MIC (Enterococcus faecium [19]) [µg/mL]	MIC (Streptococcus pneumoniae [20]) [µg/mL]	further results
COc1c(N2CCNC(C)C2)c(F)cc2c(=O)c(C(=O)O)cn(C3CC3)c12 (stereo unspecified) [GATIFLOXACIN]	2 (≈ 5.33 µM)	4 (≈ 10.7 µM)	8 (≈ 21.3 µM)	0.25 (≈ 0.666 µM)	8 (≈ 21.3 µM)	0.25 (≈ 0.666 µM)	0.125 (≈ 0.333 µM)	2 (≈ 5.33 µM)	1 (≈ 2.66 µM)	4 (≈ 10.7 µM)	2 (≈ 5.33 µM)	0.06 (≈ 0.16 µM)	0.125 (≈ 0.333 µM)	2 (≈ 5.33 µM)	4 (≈ 10.7 µM)	4 (≈ 10.7 µM)	0.125 (≈ 0.333 µM)	4 (≈ 10.7 µM)	4 (≈ 10.7 µM)	0.25 (≈ 0.666 µM)	MIC (Pseudomonas aeruginosa [21]): 1 µg/mL (≈ 2.66 µM)
COC(=O)CCN1CCN(c2c(F)cc3c(=O)c(C(=O)O)cn(C4CC4)c3c2OC)CC1C (stereo unspecified)	> 128	> 128	> 128	> 128	> 128	> 128	> 128	> 128	> 128	> 128	> 128	4 (≈ 8.67 µM)	4 (≈ 8.67 µM)	> 128	> 128	> 128	8 (≈ 17.3 µM)	> 128	> 128	> 128	CC50 at 72 h [22]: > 1000 µg/mL; MIC (Pseudomonas aeruginosa [21]): > 128 µg/mL
COC(=O)CN1CCN(c2c(F)cc3c(=O)c(C(=O)O)cn(C4CC4)c3c2OC)CC1C (stereo unspecified)	> 128	> 128	128 (≈ 286 µM)	32 (≈ 71.5 µM)	32 (≈ 71.5 µM)	32 (≈ 71.5 µM)	128 (≈ 286 µM)	> 128	128 (≈ 286 µM)	> 128	128 (≈ 286 µM)	32 (≈ 71.5 µM)	128 (≈ 286 µM)	> 128	> 128	> 128	8 (≈ 17.9 µM)	128 (≈ 286 µM)	> 128	> 128	CC50 at 72 h [22]: 500 µg/mL (≈ 1120 µM); MIC (Pseudomonas aeruginosa [21]): > 128 µg/mL
COc1c(N2CCN(C/C(C)=N/O)C(C)C2)c(F)cc2c(=O)c(C(=O)O)cn(C3CC3)c12 (stereo unspecified)	> 128	> 128	32 (≈ 71.7 µM)	0.25 (≈ 0.56 µM)	0.25 (≈ 0.56 µM)	0.25 (≈ 0.56 µM)	> 128	> 128	32 (≈ 71.7 µM)	> 128	128 (≈ 287 µM)	0.25 (≈ 0.56 µM)	> 128	> 128	128 (≈ 287 µM)	> 128	0.25 (≈ 0.56 µM)	> 128	> 128	0.25 (≈ 0.56 µM)	CC50 at 72 h [22]: 177 µg/mL (≈ 396 µM); MIC (Pseudomonas aeruginosa [21]): > 128 µg/mL
CO/N=C(\C)CN1CCN(c2c(F)cc3c(=O)c(C(=O)O)cn(C4CC4)c3c2OC)CC1C (stereo unspecified)	> 128	> 128	64 (≈ 139 µM)	0.5 (≈ 1.09 µM)	4 (≈ 8.69 µM)	0.5 (≈ 1.09 µM)	> 128	> 128	32 (≈ 69.5 µM)	> 128	64 (≈ 139 µM)	0.25 (≈ 0.543 µM)	> 128	> 128	64 (≈ 139 µM)	> 128	0.5 (≈ 1.09 µM)	> 128	> 128	2 (≈ 4.34 µM)	CC50 at 72 h [22]: 49.6 µg/mL (≈ 108 µM); MIC (Pseudomonas aeruginosa [21]): > 128 µg/mL
COc1c(N2CCN(C/C(C)=N/NC(=O)c3ccncc3)C(C)C2)c(F)cc2c(=O)c(C(=O)O)cn(C3CC3)c12 (stereo unspecified)	32 (≈ 58.1 µM)	64 (≈ 116 µM)	4 (≈ 7.26 µM)	0.25 (≈ 0.454 µM)	0.25 (≈ 0.454 µM)	2 (≈ 3.63 µM)	16 (≈ 29.1 µM)	64 (≈ 116 µM)	4 (≈ 7.26 µM)	128 (≈ 232 µM)	16 (≈ 29.1 µM)	2 (≈ 3.63 µM)	32 (≈ 58.1 µM)	128 (≈ 232 µM)	32 (≈ 58.1 µM)	128 (≈ 232 µM)	2 (≈ 3.63 µM)	128 (≈ 232 µM)	64 (≈ 116 µM)	4 (≈ 7.26 µM)	CC50 at 72 h [22]: 250 µg/mL (≈ 454 µM); MIC (Pseudomonas aeruginosa [21]): 32 µg/mL (≈ 58.1 µM)
